# Published values gathered from unrelated publications.
# Each line is one published result; the experiments were not run side by side.
# Target: SRSF protein kinase 3 (SRPK3, Homo sapiens, UniProt Q9UPE1)
Compound,assay,conditions,remaining binding
CN(C)c1nccc(-c2cnn3ncccc23)n1,binding,1 µM,92%
CC(C)(C)c1ccc(-c2nc(CBr)nn2-c2cccc(O)c2)cc1,"cell-free assay, competition with immobilised ligand",10 µM,100%
O=C(Nc1cccnn1)N1CC(C/C=C/c2cncc(Oc3ccc(C(F)(F)F)cn3)n2)C1,"cell-free assay, competition with immobilised ligand",1 µM,100%
COc1ccnn2ncc(-c3ccnc(N(C)C)n3)c12,binding,1 µM,67%
C[C@@H](c1ccc(-n2cnc3c(N)ncnc32)cc1)N1CCc2nn(C)c(Cc3ccccc3)c2C1=O,"binding, competition with immobilised ligand",0.1 µM,76%
C[C@H](NC(=O)c1cnc2n1[C@](C)(Cc1ccc(C#N)cc1)C(=O)N2c1cc(Cl)c(F)c(Cl)c1)C(=O)NC1(c2ccccn2)CC1,"cell-free assay, competition with immobilised ligand",1 µM,100%
FC(F)(F)Oc1cccc(-c2cnc3ccc(-c4ccncc4)nn23)c1,"binding, competition with immobilised ligand",5 µM,41%
CCCCN(CCCC)C(=O)CN1C[C@@H](c2cc(OC)c3c(c2)OCO3)[C@H](C(=O)O)[C@H]1CC(C)(C)CCC,"cell-free assay, competition with immobilised ligand",1 µM,100%
Cc1cnn2ncc(-c3ccnc(N(C)C)n3)c2c1,binding,1 µM,56%
c1cncc(-c2cccc(Nc3nccc(NC4CCCCC4)n3)c2)c1,"binding, competition with immobilised ligand",10 µM,55%
C[C@@H]1CCN(c2nccc(-c3cnn4ncccc34)n2)C1,binding,1 µM,55%
N#Cc1ccccc1CSc1nnc2c(n1)[nH]c1ccccc12,"binding, competition with immobilised ligand",10 µM,75%
CS(=O)(=O)N1CCCC(NC(=O)[C@H](CCC2CCCCC2)NC(=O)c2ccc(CNC(=O)c3cnc4ccccn34)cc2)C1 (stereo partly drawn),"cell-free assay, competition with immobilised ligand",0.1 µM,100%
CC1CCCN1c1nccc(-c2cnn3ncccc23)n1 (stereo not drawn),binding,1 µM,86%
COc1cnc(Nc2cccc(S(N)(=O)=O)c2)nc1N1CCN(c2ccccc2)C(=O)C1,"binding, competition with immobilised ligand",1 µM,79%
O=C(c1ccc(Nc2ncc(Cl)c(-c3cc4ccccc4s3)n2)cc1)N1CCC(N2CCCC2)CC1,"binding, competition with immobilised ligand",1 µM,100%
O=C(NCC1CCOCC1)c1n[nH]cc1NC(=O)c1c(F)cccc1F,"binding, competition with immobilised ligand",1 µM,83%
Cc1c(C(=O)O)cc(-c2ccc(C3CCNCC3)cc2)c2ccc(-c3ccc(C(F)(F)F)cc3)cc12,"binding, competition with immobilised ligand",1 µM,100%
N[C@@H]1CCN(c2nccc(-c3cnn4ncccc34)n2)C1,binding,1 µM,81%
O=C(NCCCN1CCOCC1)c1ccc(Nc2nccc(-c3cc4ccccc4s3)n2)cc1,"binding, competition with immobilised ligand",1 µM,99%
NS(=O)(=O)c1cc(NC(=O)Cc2ccccc2)ccc1Oc1cccc(Cl)c1,"cell-free assay, competition with immobilised ligand",1 µM,100%
O=C(c1ccc(Nc2ncc(Cl)c(-c3ccc(Cl)s3)n2)cc1)N1CCC(N2CCCC2)CC1,"binding, competition with immobilised ligand",1 µM,100%
CO[C@H]1CC[C@H](CNc2ccc(S(=O)(=O)NC(=O)c3ccc(N4CCN(CC5=C(c6ccc(Cl)cc6)CC(C)(C)CC5)CC4)cc3Oc3cnc4[nH]ccc4c3)cc2[N+](=O)[O-])CC1,"cell-free assay, competition with immobilised ligand",1 µM,100%
C[C@@H]1CN(c2ccc3ncc(-c4ccc5[nH]nc(C6CC6)c5c4)n3n2)C[C@H](C)O1,"binding, competition with immobilised ligand",50 nM,97%
